In ChEMBL document CHEMBL1142517, “Discovery of an orally bioavailable small molecule inhibitor of prosurvival B-cell lymphoma 2 proteins” (J Med Chem, 2008):

What was measured:
[1] = target: Apoptosis regulator Bcl-2 (Homo sapiens, UniProt P10415); assay: Displacement of fluorescein labeled Bax peptide from Bcl2 by fluorescence polarization assay
[2] = Cytotoxicity against IL3-dependent mouse FL5.12 cells overexpressing human Bcl2 assessed as cell viability after 24 hrs by MTS assay in absence of serum; format: functional, cell-based; details: FL5.12, 24 h
Outline: (§1)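 Mouse FL5.12 cells transfected with Bcl-XL or Bcl-2, deprived of IL-3 (no FBS or WEHI-3B conditioned medium) for 2 days. Then moved to serum-free gelatin medium (3.4 mg/mL bovine gelatin) with serially diluted compound for 24 h. Viability by MTS or CellTiter-Glo. Determinations in duplicate.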

[3] = Cytotoxicity against human NCI-H146 cells assessed as cell viability after 48 hrs in presence of 10% human serum; format: functional, cell-based; details: NCI-H146, 48 h
Outline: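 NCI-H146 SCLC cells maintained in RPMI 1640 with 10% FBS at 37 °C, 5% CO2. Treated for 48 h in medium with 10% human serum. Viability by CellTiter-Glo luminescence. Values from duplicate runs.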

[4] = Cytotoxicity against IL3-dependent mouse FL5.12 cells overexpressing human Bcl-XL assessed as cell viability after 24 hrs by MTS assay in absence of serum; format: functional, cell-based; details: FL5.12, 24 h; outline: as §1
[5] = AUC in Sprague-Dawley rat at 5 mg/kg, po; format: ADME, organism-based; set-up: dose 5 mg/kg, route oral; details: plasma
Outline: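 Sprague-Dawley rats, single 5 mg/kg oral dose by gavage in 10% DMSO in PEG-400, n = 3. Heparinized blood taken before dosing and at set times. Plasma proteins precipitated with acetonitrile, then LC-MS/MS against spiked plasma standards with an internal standard. AUC by linear trapezoidal rule.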

[6] = Ratio of AUC for Sprague-Dawley rat at 5 mg/kg, po to EC50 for human NCI-H146 cells in presence of 10% human serum; format: functional
Outline: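 The cells were treated for 48 h in medium with 10% human serum, and viability was read by CellTiter-Glo luminescence.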

[7] = AUC in CD1 mouse at 50 mg/kg, po; format: ADME, organism-based; set-up: dose 50 mg/kg, route oral; details: plasma
Outline: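 CD-1 mice, single 50 mg/kg oral gavage in 2% DMSO/5% Tween-80/20% propylene glycol/73% D5W, n = 27. Groups of three euthanized by CO2 at set times and blood taken by cardiac puncture. Plasma by LC-MS/MS. AUC by linear trapezoidal rule.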

[8] = AUC in Beagle dog at 2.5 mg/kg, iv or po; format: ADME, organism-based, Canis lupus familiaris; set-up: dose 2.5 mg/kg, route oral; details: plasma
Outline: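 Beagle dogs, single 2.5 mg/kg dose in 10% DMSO in PEG-400, n = 3 per route. Intravenous dose given as a slow cephalic-vein bolus; oral dose by gavage followed by 10 mL water. Plasma by LC-MS/MS. AUC by linear trapezoidal rule.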

[9] = AUC in cynomolgus monkey at 2.5 mg/kg, po; format: ADME, organism-based, Macaca fascicularis; set-up: dose 2.5 mg/kg, route oral; details: plasma
Outline: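 Cynomolgus monkeys, single 2.5 mg/kg oral dose in 10% DMSO in PEG-400 by gastric intubation followed by 5 mL water, n = 3. Serial heparinized plasma assayed by LC-MS/MS. AUC by linear trapezoidal rule.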

[10] = Oral bioavailability in Sprague-Dawley rat at 5 mg/kg; format: ADME, organism-based; details: in vivo
[11] = Cmax in Sprague-Dawley rat at 5 mg/kg, po; format: ADME, organism-based; set-up: dose 5 mg/kg, route oral; details: in vivo
Outline: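 Rats (Sprague-Dawley) given 5 mg/kg by oral gavage in 10% DMSO/PEG-400, n = 3. Serial heparinized blood samples. Plasma drug level by LC-MS/MS after acetonitrile protein precipitation, quantified by linear regression of peak-area ratio to internal standard. Concentration–time data fitted multiexponentially.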

[12] = Oral elimination half life in Sprague-Dawley rat; format: ADME, organism-based; details: in vivo, read-out: beta t1/2 (converted)
[13] = Oral elimination half life in CD1 mouse; format: ADME, organism-based; details: in vivo, read-out: beta t1/2 (converted)
[14] = Oral elimination half life in Beagle dog; format: ADME, organism-based, Canis lupus familiaris; details: in vivo, read-out: beta t1/2 (converted)
[15] = Oral elimination half life in cynomolgus monkey; format: ADME, organism-based, Macaca fascicularis; details: in vivo, read-out: beta t1/2 (converted)
[16] = Oral bioavailability in CD1 mouse; format: ADME, organism-based; details: in vivo
[17] = Oral bioavailability in Beagle dog; format: ADME, organism-based, Canis lupus familiaris; details: in vivo
[18] = Oral bioavailability in cynomolgus monkey; format: ADME, organism-based, Macaca fascicularis; details: in vivo
[19] = Oral bioavailability in Sprague-Dawley rat; format: ADME, organism-based; details: in vivo
[20] = test system: NCI-H1963 (Homo sapiens); assay: Antitumor activity against human NCI-H1963 cells xenografted C.B-17 SCID-bg mouse assessed as inhibition of tumor growth at 100 mg/kg, po daily once for 21 days; details: 504 h, read-out: TGI

Sequence of Apoptosis regulator Bcl-2 (P10415 whole entry): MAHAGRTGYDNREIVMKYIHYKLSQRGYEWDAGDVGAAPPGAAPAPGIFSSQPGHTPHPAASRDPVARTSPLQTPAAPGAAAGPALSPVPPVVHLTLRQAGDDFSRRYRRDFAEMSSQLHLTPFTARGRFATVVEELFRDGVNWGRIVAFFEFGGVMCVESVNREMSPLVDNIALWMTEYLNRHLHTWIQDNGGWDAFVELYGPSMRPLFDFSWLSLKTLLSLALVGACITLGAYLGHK

SMILES | Ki [1] [nM] | AUC [5] [µM·h] | EC50 [2] [nM] | EC50 [3] [nM] | EC50 [4] [nM] | Ratio [6] | further results
CN(C)CC[C@H](CSc1ccccc1)Nc1ccc(S(=O)(=O)NC(=O)c2ccc(N3CCN(Cc4ccccc4-c4ccc(Cl)cc4)CC3)cc2)cc1 | < 1 | – | 2700 | 78700 | 15000 | – | –
O=C(NS(=O)(=O)c1ccc(N[C@H](CCN2CCOCC2)CSc2ccccc2)c(S(=O)(=O)C(F)(F)F)c1)c1ccc(N2CCN(CC3=C(c4ccc(Cl)cc4)CCCC3)CC2)cc1 | < 1 | 3.87 | 1.1 | 58.9 | 0.7 | 65.7 | AUC [7]: 25.2 µM·h; AUC [8]: 3.8 µM·h; AUC [9]: 1.9 µM·h
CN(C)CC[C@H](CSc1ccccc1)Nc1ccc(S(=O)(=O)NC(=O)c2ccc(N3CCN(Cc4ccccc4-c4ccc(Cl)cc4)CC3)cc2)cc1[N+](=O)[O-] [ABT 737] | – | 0.28 | 7.7 | 87 | 30 | – | bioavailability [10]: 6%
CN(C)CC[C@H](CSc1ccccc1)Nc1ccc(S(=O)(=O)NC(=O)c2ccc(N3CCN(Cc4ccccc4-c4ccc(Cl)cc4)CC3)cc2)cc1C(F)(F)F | < 1 | 4.41 | 42 | 2460 | 122 | 1.8 | Cmax [11]: 370 nM; bioavailability [10]: 24%
CN(C)CC[C@H](CSc1ccccc1)Nc1ccc(S(=O)(=O)NC(=O)c2ccc(N3CCN(CC4=C(c5ccc(Cl)cc5)CCCC4)CC3)cc2)cc1[N+](=O)[O-] | < 1 | 0.65 | 11 | 25.7 | 29 | 25.3 | –
CN(C)CC[C@H](CSc1ccccc1)Nc1ccc(S(=O)(=O)NC(=O)c2ccc(N3CCN(Cc4ccccc4-c4ccc(Cl)cc4)CC3)cc2)cc1S(C)(=O)=O | < 1 | – | 170 | 3490 | 415 | – | –
O=C(NS(=O)(=O)c1ccc(N[C@H](CCN2CCOCC2)CSc2ccccc2)c([N+](=O)[O-])c1)c1ccc(N2CCN(Cc3ccccc3-c3ccc(Cl)cc3)CC2)cc1 | < 1 | 1.16 | – | 610 | – | 1.9 | Cmax [11]: 200 nM; bioavailability [10]: 16%
CN(C)CC[C@H](CSc1ccccc1)Nc1ccc(S(=O)(=O)NC(=O)c2ccc(N3CCN(C/C4=C(\c5ccc(Cl)cc5)CCCCCC4)CC3)cc2)cc1[N+](=O)[O-] | < 1 | – | 39 | 200 | 21 | – | –

The next lines start with results.

Ki [1] [nM] | AUC [5] [µM·h] | SMILES | EC50 [2] [nM] | EC50 [3] [nM] | EC50 [4] [nM] | Ratio [6] | further results
< 1 | – | Cc1cc(S(=O)(=O)NC(=O)c2ccc(N3CCN(Cc4ccccc4-c4ccc(Cl)cc4)CC3)cc2)ccc1N[C@H](CCN(C)C)CSc1ccccc1 | 673 | 28800 | – | – | –
2.4 | – | CN(C)CC[C@H](CSc1ccccc1)Nc1ccc(S(=O)(=O)NC(=O)c2ccc(N3CCN(CC4=C(c5ccc(Cl)cc5)CCOC4)CC3)cc2)cc1[N+](=O)[O-] | 33 | 266 | 55 | – | –
< 1 | – | CN(C)CC[C@H](CSc1ccccc1)Nc1ccc(S(=O)(=O)NC(=O)c2ccc(N3CCN(CC4=C(c5ccc(Cl)cc5)CCC4)CC3)cc2)cc1[N+](=O)[O-] | 51 | 691 | 143 | – | –
< 1 | – | CN(C)CC[C@H](CSc1ccccc1)Nc1ccc(S(=O)(=O)NC(=O)c2ccc(N3CCN(CC4=C(c5ccc(Cl)cc5)CCCCC4)CC3)cc2)cc1[N+](=O)[O-] | < 1 | 51.9 | 5 | – | –
< 1 | – | CN(C)CC[C@H](CSc1ccccc1)Nc1ccc(S(=O)(=O)NC(=O)c2ccc(N3CCN(CC4=C(c5ccc(Cl)cc5)CCC(C)(C)C4)CC3)cc2)cc1[N+](=O)[O-] | 0.6 | 98 | 0.9 | – | –
< 1 | 0.83 | CN(C)CC[C@H](CSc1ccccc1)Nc1ccc(S(=O)(=O)NC(=O)c2ccc(N3CCN(Cc4ccccc4-c4ccc(Cl)cc4)CC3)cc2)cc1S(=O)(=O)C(F)(F)F | 4.7 | 39.4 | 12 | 21 | –
< 1 | 2.19 | CN(C)CC[C@H](CSc1ccccc1)Nc1ccc(S(=O)(=O)NC(=O)c2ccc(N3CCN(Cc4ccccc4-c4ccc(Cl)cc4)CC3)cc2)cc1C#N | 49 | 1930 | 225 | 1.1 | –
– | 6.26 | CC1(C)CCC(c2ccc(Cl)cc2)=C(CN2CCN(c3ccc(C(=O)NS(=O)(=O)c4ccc(N[C@H](CCN5CCOCC5)CSc5ccccc5)c(S(=O)(=O)C(F)(F)F)c4)cc3)CC2)C1 [NAVITOCLAX] | 5.9 | 86.7 | 4.2 | – | bioavailability [10]: 20%; AUC [7]: 56.7 µM·h; AUC [8]: 27.8 µM·h; AUC [9]: 6.61 µM·h; half-life [12]: 4 h; half-life [13]: 4 h; half-life [14]: 4 h; half-life [15]: 4 h; bioavailability [16]: 20%; bioavailability [17]: 20%; bioavailability [18]: 20%; bioavailability [19]: 20%; inhibition in vivo at 100 mg/kg [20]: 100%
< 1 | – | CN(C)CC[C@H](CSc1ccccc1)Nc1ccc(S(=O)(=O)NC(=O)c2ccc(N3CCN(Cc4ccccc4-c4ccc(Cl)cc4)CC3)cc2)cc1OC(F)(F)F | 230 | 5080 | 805 | – | –
< 1 | 10.4 | O=C(NS(=O)(=O)c1ccc(NCCSc2ccccc2)c([N+](=O)[O-])c1)c1ccc(N2CCN(Cc3ccccc3-c3ccc(Cl)cc3)CC2)cc1 | – | 33000 | – | 0.32 | Cmax [11]: 1150 nM; bioavailability [10]: 28%
< 1 | 1.25 | CN(C)CC[C@H](CSc1ccccc1)Nc1ccc(S(=O)(=O)NC(=O)c2ccc(N3CCN(Cc4ccccc4-c4ccc(Cl)cc4)CC3)cc2)cc1C(=O)C(F)(F)F | 55 | 2010 | 329 | 0.62 | –
